The source of these data is ChEMBL document CHEMBL1124639, “Synthesis and in vitro pharmacology of arpromidine and related phenyl(pyridylalkyl)guanidines, a potential new class of positive inotropic drugs” (J Med Chem, 1989).

Calls of active or inactive are those of the source. The calls are words filed in the database; no cut-off is given here.

Assay [1] concerns the target Histamine H2 receptor (Cavia porcellus) (UniProt P47747). Put plainly: Intrinsic activity at H2 receptor in electrically stimulated guinea pig papillary muscle. Format: functional, tissue-based. The method in brief: (§1)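 Isolated right-ventricular papillary muscle from guinea pig, electrically paced at 1 Hz with 1 ms pulses, in Krebs-Henseleit solution gassed with O2/CO2 95:5 at 32.5 °C. Compounds were tested as hydrohalide salts. Cumulative concentration-response curves of contractile force were run against histamine as the standard agonist. […] relative potency were taken from pD2, with histamine maximum = 1.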

For assay [2] the target is unchanged. Nature of the assay: H2 receptor agonistic activity in isolated right atrium of guinea pig compared to histamine. In kind it is functional, tissue-based. Particulars: Cardiac atrium. The method in brief: (§2)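 Spontaneously beating isolated guinea pig right atrium with a positive chronotropic read-out. Cumulative concentration-response curves were run against histamine dihydrochloride as the standard. Incubation after each concentration was usually 25 min, adjusted until equilibrium. H2 selectivity was checked with cimetidine (10 µM and 1 µM) and metoprolol (1 µM). Potency relative to histamine = 1 was calculated from mean pD2 values.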

Assay [3] has as its target T1, Histamine H1 receptor (Cavia porcellus, UniProt P31389). Put plainly: Antagonist activity at histamine H1 receptor against histamine in isolated ileum of guinea pig. The settings on record: read-out: pA2 (converted). Format: functional, tissue-based. The method in brief:
(§3)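 Isolated guinea pig ileum contracted by histamine, with histamine dihydrochloride as the standard agonist in cumulative dose-response curves. pA2 was derived. For compounds that depressed the histamine maximum at 10 µM, -log KB was taken at 3 µM antagonist from log(DR-1) = log[ant.] - log KB.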

Assay [4] has as its target Histamine H2 receptor (Cavia porcellus) (UniProt P47747). Nature of the assay: Potency at H2 receptor compared to histamine from mean pD2 value in right atrium of guinea pig. In kind it is functional, tissue-based. The settings on record: Cardiac atrium. The method in brief: as §2
Assay [5] has the same target. Put plainly: H2 receptor agonist activity relative to histamine on isolated right atrium of guinea pig. In kind it is functional, tissue-based. The settings on record: Cardiac atrium. In short, it runs like this:
as §2

For assay [6] the target is unchanged. Nature of the assay: Agonist activity at H2 receptor relative to histamine on electrically stimulated papillary muscle of guinea pig. Format: functional, tissue-based. The method in brief:
as §1

The species entered for assay [7] is Cavia porcellus. Nature of the assay: Relative potency with impromidine (100%) in isolated perfused guinea pig heart. Format: functional. In short, it runs like this:
(§4)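 Langendorff-perfused isolated guinea pig heart. Compounds were given as a bolus injected into the perfusion stream, with impromidine as reference. Net increases in LV dp/dtmax, heart rate and coronary flow were expressed against impromidine = 100% in a control group (n = 6 each). Relative potency was taken from molar ED50 ratios versus impromidine = 100%.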

The species entered for assay [8] is Cavia porcellus. Nature of the assay: (§5) Increase in heart rate with maximal inotropic response in isolated perfused guinea pig heart. In kind it is functional. Details: unit not given beside the values. In short, it runs like this: as §4
Assay [9] is filed under the species Cavia porcellus. Nature of the assay: Chronotropic effect assessed from maximal increase in delta LV (dp/dtmax) in isolated perfused guinea pig heart. Format: functional. The settings on record: in the assay text read “Inotropic effect” for “Chronotropic effect”. The method in brief:
as §4

Assay [10] is filed under the species Cavia porcellus. Nature of the assay: Increase in coronary flow with maximal inotropic response in isolated perfused guinea pig heart. Details: unit not given beside the values. In kind it is functional. The method in brief:
as §4

The target in assay [11] is Histamine H2 receptor (Cavia porcellus) (UniProt P47747). Put plainly: Compound was tested for histamine H2 receptor agonistic activity of compound relative to histamine on isolated right atrium of guinea pig;NA means inactive as agonist at </=10 uM. Format: functional, tissue-based. The settings on record: Cardiac atrium. In short, it runs like this: as §2
Chain of Histamine H2 receptor (Cavia porcellus) (P47747 whole entry): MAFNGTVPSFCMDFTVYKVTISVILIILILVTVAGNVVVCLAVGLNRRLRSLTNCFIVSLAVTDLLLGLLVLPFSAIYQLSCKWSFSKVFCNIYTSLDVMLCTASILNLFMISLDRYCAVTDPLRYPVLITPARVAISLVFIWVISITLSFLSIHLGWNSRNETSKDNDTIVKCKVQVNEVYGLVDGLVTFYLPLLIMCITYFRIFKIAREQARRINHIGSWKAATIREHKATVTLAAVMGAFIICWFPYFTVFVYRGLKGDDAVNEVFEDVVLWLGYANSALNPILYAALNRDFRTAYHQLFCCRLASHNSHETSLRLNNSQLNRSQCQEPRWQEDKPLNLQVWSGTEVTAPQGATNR
Assay [12] has the same target. Put plainly: Intrinsic activity (as a measure of agonism) on electrically stimulated papillary muscle of guinea pig. Particulars: Muscle tissue. Format: functional, tissue-based. In short, it runs like this:
as §1

The target is the same in assay [13]. Put plainly: Histamine H2 receptor agonism relative to histamine on isolated guinea pig right atrium. In kind it is functional, tissue-based. Particulars: Cardiac atrium. The method in brief:
as §2

The species named for assay [14] is Cavia porcellus. The description is as §5. Format: functional. In short, it runs like this: as §4
Assay [15] concerns the target Histamine H2 receptor (Cavia porcellus) (UniProt P47747). Nature of the assay: Histamine H2 receptor agonistic activity (as a measure of agonism) at the isolated right atrium of guinea pig, activity relative to histamine. Format: functional, tissue-based. The settings on record: Cardiac atrium. In short, it runs like this: as §2
Assay [16] shares this target. Put plainly: Potency relative to histamine calculated from mean pD2 value in guinea pig right atrium. Particulars: Cardiac atrium. Format: functional, tissue-based. The method in brief:
as §2

For assay [17] the target is unchanged. Put plainly: Agonistic activity relative to histamine on electrically stimulated papillary muscle of guinea pig. In kind it is functional, tissue-based. The settings on record: Muscle tissue. In short, it runs like this: as §1
Assay [18] has as its target T1, Histamine H1 receptor. Put plainly: Antagonist activity at histamine H1 receptor against histamine in isolated ileum of guinea pig. Format: functional, tissue-based. Particulars: read-out: pA2 (converted). The method in brief:
as §3

T1 sequence (P31389 whole entry): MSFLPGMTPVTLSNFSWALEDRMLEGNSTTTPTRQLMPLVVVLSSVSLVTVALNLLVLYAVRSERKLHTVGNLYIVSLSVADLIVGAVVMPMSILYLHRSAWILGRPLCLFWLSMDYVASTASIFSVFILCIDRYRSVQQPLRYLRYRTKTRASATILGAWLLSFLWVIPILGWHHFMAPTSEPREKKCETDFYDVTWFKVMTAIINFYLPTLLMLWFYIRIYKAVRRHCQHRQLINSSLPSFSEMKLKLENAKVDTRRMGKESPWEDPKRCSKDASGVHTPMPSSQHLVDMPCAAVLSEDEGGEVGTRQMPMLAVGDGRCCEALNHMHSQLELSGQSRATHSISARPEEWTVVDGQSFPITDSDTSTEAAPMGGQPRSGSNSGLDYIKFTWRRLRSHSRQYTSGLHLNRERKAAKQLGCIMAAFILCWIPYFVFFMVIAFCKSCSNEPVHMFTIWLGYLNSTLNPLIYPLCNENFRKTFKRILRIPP

On to `N=C(NCCCc1c[nH]cn1)NCCC(c1ccccc1)c1ccc(Cl)cc1` (stereo unspecified), for which the Intrinsic activity was 0.8 in [1] and 1 in assay [2]. At Histamine H1 receptor [3], the Kb is 97.7 nM. In [4], this molecule came in with a Relative potency of 13.2. Besides, the pD2 in assay [5] amounted to 7.12; in [6], 5.83.
`N=C(NCCCc1c[nH]cn1)NCCC(c1ccccn1)c1ccccc1Cl` (stereo unspecified): in assay [2], the Intrinsic activity amounted to 0.9. For the same molecule, the Kb on Histamine H1 receptor [3] is 513 nM. Also, the Relative potency in [4] is 22.4. In assay [5], this molecule showed a pD2 of 7.35.
As to `N=C(NCCCc1c[nH]cn1)NCCC(c1ccc(F)c(F)c1)c1ccccn1` (stereo unspecified), the Relative potency in the assay filed under Cavia porcellus [7] was 240; in assay [4] it was 132. In addition, the Delta heart rate in the assay filed under Cavia porcellus [8] amounted to 85. The Intrinsic activity in assay [1] was 0.8; in assay [2], 1. In addition, the “Delta LV” value in the assay filed under Cavia porcellus [9] is reported as 123. The molecule further gave a Delta coronary flow in the assay listed under Cavia porcellus [10] of 108. For the same molecule, the pD2 worked out at 8.12 in assay [5] and 7.9 in assay [6].
As to `N=C(N)NCCC(c1ccc(F)cc1)c1ccccn1` (stereo unspecified), the Kb on Histamine H1 receptor [3] was 229 nM. The Intrinsic activity entry in [11] is “inactive”.
On to `N=C(NCCCc1c[nH]cn1)NCCC(c1ccccc1)c1ccccn1` (stereo unspecified), for which the Relative potency is 63 in the assay filed under Cavia porcellus [7] and 24.5 in assay [16]. For the same molecule, the “Delta LV” value in the assay filed under Cavia porcellus [9] turned out to be 76. Further, the Intrinsic activity in [12] came to 0.7; in [15], 1. Further, the Kb at Histamine H1 receptor [3] is 97.7 nM. For the same molecule, the Delta coronary flow in the assay filed under Cavia porcellus [10] is recorded as 121. The values for the pD2 in [13] and in assay [17] were 7.39 and 7.37, respectively. This molecule yielded a Delta heart rate in the assay filed under Cavia porcellus [14] of 70.
Turning to `N=C(NCCCc1c[nH]cn1)NCCC(c1ccncc1)c1ccc(F)cc1` (stereo unspecified), the Intrinsic activity worked out at 0.9 in assay [1] and 1 in assay [2]. Also, the Kb on Histamine H1 receptor [3] is 37.2 nM. Besides, the Relative potency in [4] came out at 42.7. Besides, the pD2 in assay [5] was 7.63; in [6], 7.28.
As for `N/C(=N\CCC(c1ccc(O)cc1)c1ccccn1)NCCCc1c[nH]cn1` (stereo unspecified), the Kb on Histamine H1 receptor [18] was 661 nM. For the same molecule, the pD2 in assay [13] stood at 6.63. In assay [15], this molecule registered an Intrinsic activity of 1. For the same molecule, in assay [16], the Relative potency is 4.3.
As for `N=C(NCCCc1c[nH]cn1)NCCC(c1cc(F)cc(F)c1)c1ccccn1` (stereo unspecified), the figures for the Relative potency (in the assay filed under Cavia porcellus [7]; in assay [16]) were 244 and 112, respectively. For the same molecule, in the assay filed under Cavia porcellus [8], the Delta heart rate was determined as 79. Also, the “Delta LV” value in the assay filed under Cavia porcellus [9] is reported as 129. Also, the Intrinsic activity came to 0.8 in assay [12] and 1 in [15]. The Kb at Histamine H1 receptor [3] was 275 nM. The Delta coronary flow in the assay listed under Cavia porcellus [10] is listed as 182. Also, the pD2 in assay [13] came to 8.05; in assay [17], 7.91.
